NR2E3 ag-1 – inhibitors of NR2E3-RetCOR corepressor binding, primary screen, NR2E3 agonist project, biochemical, TR-FRET, GST-NR2E3, biotin-RetCOR; 1536-well; 320,000 tested, 0.12% active; inhibition of corepressor binding, % at 4.78 µM; AID 2300, 2010;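 active = percent inhibition above the cutoff of mean plus 3 SD of all tested compounds, set per screening campaign, cut at about 20% in these data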
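Assay system: NR2E3–RetCOR corepressor complex. Quantity: 1.35 nM GST-NR2E3. Buffer or medium: pH 7.5 Tris-based buffer. Reagent: biotinylated RetCOR corepressor at 7 nM final. Schedule: 5 h at 4 °C. Detection: TR-FRET, emission read at 617 and 671 nm. Replicates: one well per compound, singlicate testing.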
NadD inh – inhibitors of S. aureus NadD, primary screen, biochemical, colorimetric, uHTS; purified NadD enzyme, colorimetric absorbance read-out; inhibition, % at 20 µM; 360,000 tested, 0.78% active; in the data active = inhibition above about 26%
MsrA inhibitor – bovine MsrA enzyme inhibitors, primary screen, biochemical, absorbance, HTS; Methionine sulfoxide reductase A (Bos taurus); purified bovine MsrA, absorbance read-out; inhibition, % at 15.5 µM; 360,000 tested, 0.75% active; AID 651718, 2012; in the data active = inhibition above about 4.5%
MsrA act – bovine MsrA enzyme activators, primary screen, biochemical, absorbance, HTS; Methionine sulfoxide reductase A (Bos taurus); purified bovine MsrA, absorbance read-out; activation, % at 10.6 µM; 360,000 tested, 0.3% active; AID 602163, 2012; in the data active = activation above about 7.5%
GalR3 antag – GalR3 antagonists in HEK293 cells, primary screen, cell-based, fluorescence readout. Galanin receptor type 3 (Homo sapiens), O60755. HEK293 GalR3-CNG cAMP membrane potential fluorescence; galR3 body fused to GalR1 C-terminus. inhibition, % at 3 µM. 360,000 tested, 0.44% active. AID 651719, 2012;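 active = inhibition above the screen-wide average plus 3 SD, cut at about 13% in these data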;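 also: forskolin and galanin both at EC90 stimulate the cells; cAMP rise reported by CNG channel membrane potential dye signal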
Target sequence (O60755 1-299 limits assumed): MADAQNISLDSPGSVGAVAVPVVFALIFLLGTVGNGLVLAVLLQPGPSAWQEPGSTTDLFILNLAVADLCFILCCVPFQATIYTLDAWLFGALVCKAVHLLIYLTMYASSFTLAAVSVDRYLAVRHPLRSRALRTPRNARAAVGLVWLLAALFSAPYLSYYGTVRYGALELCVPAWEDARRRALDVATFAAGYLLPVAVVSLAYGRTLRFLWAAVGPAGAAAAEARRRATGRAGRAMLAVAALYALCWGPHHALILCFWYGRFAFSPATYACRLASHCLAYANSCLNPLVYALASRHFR
NR2E3 ag-2 – NR2E3 agonists in two-hybrid cells, primary screen, cell-based, luminescence, CHO-S, Gal4-NCOR/VP16-NR2E3 | Photoreceptor-specific nuclear receptor (Homo sapiens), Q9Y5X4 | luciferase | inhibition of corepressor binding, % at 3.98 µM | 360,000 tested, 0.35% active;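 active = inhibition above the mean of all tested compounds plus 3 SD, cut at about 70% in these data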;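 also: higher means lower luciferase signal from less NR2E3 corepressor binding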
GalR3 conf – GalR3 antagonist hit confirmation, cell-based, fluorescence, triplicate | shares compounds with GalR3 antag | HEK293 GalR3 CNG cAMP biosensor, membrane potential fluorescence; galR3 fused to GalR1 carboxy tail; challenged with forskolin and galanin at EC90 | inhibition, % at 3 µM | 1,600 tested, 59% active | AID 652245, 2013;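 active = inhibition above the primary screen's cutoff, the mean inhibition of all screened compounds plus 3 SD, cut at about 13% in these data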
HEK-CNG parental – nonspecific cAMP agonists in parental HEK-CNG cells, counter-screen for GalR3 antagonist project, cell-based, fluorescence, high throughput; shares compounds with GalR3 antag; HEK293-CNG parental cells, cAMP membrane potential fluorescence; normalised: DMSO wells 0%, forskolin wells 100%; activation, % at 3 µM; 1,600 tested, 10% active; AID 652268, 2013; in the data active = activation above about 1.3%
Numbers stand for hits; - = inactive; . = no result given. An excerpt weighted towards active compounds, which were near 2.5% of everything screened.

SMILES | NR2E3 ag-1 | NadD inh | MsrA inhibitor | MsrA act | GalR3 antag | NR2E3 ag-2 | GalR3 conf | HEK-CNG parental
CCOC(=O)c1[nH]c2ccc(Br)cc2c1NC(=O)CCN1CCC(C)CC1 | - | - | - | - | - | - | . | .
Cc1ccc(Cl)cc1N1CCN(C(=O)C2CCCN(S(=O)(=O)c3cnc[nH]3)C2)CC1 (stereo not given) | - | - | - | - | . | - | . | .
O=C(C1=C(O)C(=O)N(c2ncccn2)C1c1ccc(Cl)cc1)c1ccco1 (stereo not given) | - | - | - | - | - | - | . | .
CCOCCCNS(=O)(=O)c1ccc(NC(=O)c2ccccc2)cc1 | - | - | - | - | 65 | - | - | -
CN(C)S(=O)(=O)c1ccc2oc(SCC(=O)c3c(N)n(C4CC4)c(=O)[nH]c3=O)nc2c1 | - | - | - | - | - | - | . | .
CCOC(=O)c1c(O)c(Cl)c(C)[nH]c1=O | - | - | - | - | 16 | - | 19 | -
O=C(CCC1CCCN(c2ncccn2)C1)NCc1ccc(F)c(F)c1 (stereo not given) | - | - | - | - | 38 | - | - | -
COc1ccc(C(=O)Nc2ccccc2C(=O)NC(Cc2ccc(O)cc2)C(=O)NNC(=O)c2ccccc2)cc1 (stereo not given) | - | - | - | - | 13 | - | - | -
Cc1cc(C)nc(NCCCc2ccccc2)n1 | - | - | - | - | - | - | . | .
CN(C)S(=O)(=O)c1cccc(C(=O)NCC(=O)NC2CCN(Cc3ccccc3)CC2)c1 | - | - | - | - | - | - | . | .
C=CCNc1nc2c(c(=O)n(C)c(=O)n2C)n1CC | - | - | - | - | - | - | . | .
CCOc1cccc(Nc2cc3n(c(=O)n2)CCc2cc(OC)c(OC)cc2-3)c1 | - | - | - | - | 16 | - | 56 | -
[O-][n+]1c2cc(C(F)(F)F)ccc2c2n1CCN=C2c1ccc(Cl)cc1 | - | - | - | - | . | - | - | -
NC(=O)COC(=O)C12CC3CC(CC(O)(C3)C1)C2 | - | - | - | - | - | - | . | .
O=C(Cn1c(NCCO)nc2ccccc21)NCC(F)(F)F | - | - | - | - | - | - | . | .
NC(=O)c1ccccc1NC(=O)CCCN1C(=O)CCC1=O | - | - | - | - | - | - | . | .
CN(C)S(=O)(=O)c1ccc(C(=O)Nc2nc3ccccc3[nH]2)cc1 | - | - | - | - | - | - | . | .
O=C(CCCN1C(=O)NC2(CCCC2)C1=O)N1CCN(S(=O)(=O)c2ccccc2)CC1 | - | - | - | - | - | - | . | .
NS(=O)(=O)c1ccc(CCNC(=O)CSc2nc3ccccc3c(=O)n2CCN2CCOCC2)cc1 | - | - | - | - | - | - | . | .
CN1CCN(C(=O)c2cccc(COc3cc(Cl)ccc3Cl)c2)CC1 | - | - | - | - | - | - | . | .
C/C(=C/C(=O)Nc1cccc(F)c1)N1CCCC1 | - | - | - | - | 17 | - | - | -
CCOc1ccc(CCNC(=O)COc2cccc(-n3cnnn3)c2)cc1OCC | - | - | - | - | - | - | . | .
Cc1ccc(C(=O)N/N=C\c2cc3c(cc2Br)OCO3)cn1 | - | - | - | - | - | - | . | .
Cc1ccccc1OCCCCn1cnc2ccccc21 | - | - | - | - | 77 | - | 19 | -
COc1cc2c(cc1OC)-c1cc(NC3CCCCCC3)nc(=O)n1CC2 | - | - | - | - | 52 | - | 58 | -
SMILES | NR2E3 ag-1 | NadD inh | MsrA inhibitor | MsrA act | GalR3 antag | NR2E3 ag-2 | GalR3 conf | HEK-CNG parental
CC1Oc2ccccc2C=C1/C=N/Nc1ccc(C(=O)O)cc1 (stereo not given) | - | - | - | - | 14 | - | 14 | -
COc1ccc(S(=O)(=O)Cc2ccc(C(=O)O)o2)cc1 | - | - | - | - | - | - | . | .
O=C(Nc1ccc(C(=O)O)cc1)/C(=C\c1ccco1)NC(=O)c1ccc(Br)o1 | - | - | - | - | - | - | . | .
O=C(CN(CCc1ccccc1)S(=O)(=O)c1ccc(Cl)cc1)N/N=C/c1ccc2c(c1)OCO2 | - | - | - | - | 13 | - | - | 1.9
O=C(CCCN1C(=O)c2ccccc2C1=O)NC1=NCCS1 | . | - | - | - | - | - | . | .
Cc1cc(=O)[nH]c(SCC(=O)c2ccc3c(c2)NC(=O)CO3)n1 | - | - | - | - | 15 | - | - | -
CCN1CCN(CC(=O)N/N=C/c2cc(Br)cs2)CC1 | - | - | - | - | - | - | . | .
CCc1nc2ccc(C(=O)Nc3ccc(OC)c(OC)c3)cn2c1N(CC)CCOC | . | - | - | - | 13 | - | - | -
CC(C)CN(C(=O)c1cc2ccccc2o1)c1c(N)n(CC(C)C)c(=O)[nH]c1=O | - | - | - | - | - | - | . | .
COc1cc2c(cc1OC)-c1cc(Nc3ccc(C)cc3)nc(=O)n1CC2 | - | - | - | - | 45 | - | 59 | -
O=C(Cc1ccc(Nc2nc3ccc(Br)cc3[nH]2)cc1)NCCc1cccs1 | - | - | - | - | 15 | - | 27 | -
Cc1cccc(C)c1NC(=O)N1CCN(c2nc3ccccc3s2)CC1 | - | - | - | - | 39 | - | - | -
CC(C)C(=O)Nc1nnc(S(=O)(=O)N2c3ccccc3CC2C)s1 (stereo not given) | - | - | - | - | - | - | . | .
Cc1ccc(CNC(=O)c2ccc(N3CCC4(CC3)CC(c3cccc(Br)c3)=NO4)c(NC(=O)c3ccccc3)c2)cc1 | - | - | - | - | 14 | - | 23 | -
Cc1nn(C)c(Nc2ccc(Br)cc2)c1Br | - | - | - | - | 49 | - | 86 | -
OCc1c(Cl)nc2ccccn12 | - | - | - | - | 14 | - | - | -
Cn1nnnc1Sc1ncnc2scc(-c3ccc(C(F)(F)F)cc3)c12 | - | - | - | - | - | - | . | .

High-throughput results from PubChem.
